Test system: U2OS
Assay: Multiplex assay against U2OS
Assay type: toxicity, cell-based
Conditions: human
Procedure, shortened: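 Tubulin, mitochondrial-mass and membrane-permeability phenotypes are per cents of healthy-nucleus cells. Cells were gated by CellPathfinder machine learning into Hoechst high-intensity objects or normal cells, normal cells into healthy, pyknosed or fragmented nuclei, and pyknosed cells into mitotic or apoptotic. Before that, live cells stained at seeding with Hoechst33342, BioTracker Green Microtubule Cytoskeleton Dye, MitoTracker Red and Annexin V Alexa Fluor 680 were imaged on a CQ1 microscope at 37°C and 5% CO2 after compound addition.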

[1] = 12 h, 1 µM, compound concentration 1 uM, replicate 1
[2] = 12 h, 1 µM, compound concentration 1 uM, replicate 2
[3] = 12 h, 10 µM, compound concentration 10 uM, replicate 1
[4] = 12 h, 10 µM, compound concentration 10 uM, replicate 2
[5] = 24 h, 1 µM, compound concentration 1 uM, replicate 1
[6] = 24 h, 1 µM, compound concentration 1 uM, replicate 2
[7] = 24 h, 10 µM, compound concentration 10 uM, replicate 1
[8] = 24 h, 10 µM, compound concentration 10 uM, replicate 2
[9] = 48 h, 1 µM, compound concentration 1 uM, replicate 1
[10] = 48 h, 1 µM, compound concentration 1 uM, replicate 2
[11] = 48 h, 10 µM, compound concentration 10 uM, replicate 1
[12] = 48 h, 10 µM, compound concentration 10 uM, replicate 2

CN(C)C(=O)Cn1cc(-c2ccc(-c3cncc4ccccc34)cc2)cn1
Population Apoptotic (%) [1]: 68% | Population Fragmented Nuclei (%) [1]: 22% | Population Healthy Nuclei (%) [1]: 68% | Population Hoechst High Intensity Objects (%) [1]: 3% | Population Membrane Permeable-Phenotype (%) [1]: 8% | Population Mitochondria Different-Phenotype (%) [1]: 4% | Population Mitotic Cells (%) [1]: 31% | Population Normal (%) [1]: 96% | Population Pyknosed Nuclei (%) [1]: 9% | Population Tubulin-Different-Phenotype (%) [1]: 5% | Total Cell Count [1]: 240 | Population Apoptotic (%) [2]: 69% | Population Fragmented Nuclei (%) [2]: 18% | Population Healthy Nuclei (%) [2]: 69% | Population Hoechst High Intensity Objects (%) [2]: 0% | Population Membrane Permeable-Phenotype (%) [2]: 6% | Population Mitochondria Different-Phenotype (%) [2]: 2% | Population Mitotic Cells (%) [2]: 30% | Population Normal (%) [2]: 99% | Population Pyknosed Nuclei (%) [2]: 11% | Population Tubulin-Different-Phenotype (%) [2]: 3% | Total Cell Count [2]: 110 | Population Apoptotic (%) [3]: 66% | Population Fragmented Nuclei (%) [3]: 21% | Population Healthy Nuclei (%) [3]: 67% | Population Hoechst High Intensity Objects (%) [3]: 5% | Population Membrane Permeable-Phenotype (%) [3]: 20% | Population Mitochondria Different-Phenotype (%) [3]: 12% | Population Mitotic Cells (%) [3]: 33% | Population Normal (%) [3]: 94% | Population Pyknosed Nuclei (%) [3]: 10% | Population Tubulin-Different-Phenotype (%) [3]: 14% | Total Cell Count [3]: 205 | Population Apoptotic (%) [4]: 100% | Population Fragmented Nuclei (%) [4]: 18% | Population Healthy Nuclei (%) [4]: 75% | Population Hoechst High Intensity Objects (%) [4]: 3% | Population Membrane Permeable-Phenotype (%) [4]: 22% | Population Mitochondria Different-Phenotype (%) [4]: 19% | Population Mitotic Cells (%) [4]: 0% | Population Normal (%) [4]: 96% | Population Pyknosed Nuclei (%) [4]: 5% | Population Tubulin-Different-Phenotype (%) [4]: 23% | Total Cell Count [4]: 98 | Population Apoptotic (%) [5]: 100% | Population Fragmented Nuclei (%) [5]: 21% | Population Healthy Nuclei (%) [5]: 69% | Population Hoechst High Intensity Objects (%) [5]: 3% | Population Membrane Permeable-Phenotype (%) [5]: 5% | Population Mitochondria Different-Phenotype (%) [5]: 2% | Population Mitotic Cells (%) [5]: 0% | Population Normal (%) [5]: 96% | Population Pyknosed Nuclei (%) [5]: 8% | Population Tubulin-Different-Phenotype (%) [5]: 4% | Total Cell Count [5]: 278 | Population Apoptotic (%) [6]: 90% | Population Fragmented Nuclei (%) [6]: 15% | Population Healthy Nuclei (%) [6]: 76% | Population Hoechst High Intensity Objects (%) [6]: 1% | Population Membrane Permeable-Phenotype (%) [6]: 8% | Population Mitochondria Different-Phenotype (%) [6]: 6% | Population Mitotic Cells (%) [6]: 9% | Population Normal (%) [6]: 98% | Total Cell Count [6]: 127 | Population Apoptotic (%) [7]: 54% | Population Fragmented Nuclei (%) [7]: 25% | Population Healthy Nuclei (%) [7]: 64% | Population Hoechst High Intensity Objects (%) [7]: 3% | Population Membrane Permeable-Phenotype (%) [7]: 19% | Population Mitochondria Different-Phenotype (%) [7]: 9% | Population Mitotic Cells (%) [7]: 45% | Population Normal (%) [7]: 96% | Population Pyknosed Nuclei (%) [7]: 9% | Population Tubulin-Different-Phenotype (%) [7]: 10% | Total Cell Count [7]: 244 | Population Apoptotic (%) [8]: 80% | Population Fragmented Nuclei (%) [8]: 11% | Population Healthy Nuclei (%) [8]: 84% | Population Hoechst High Intensity Objects (%) [8]: 2% | Population Membrane Permeable-Phenotype (%) [8]: 16% | Population Mitochondria Different-Phenotype (%) [8]: 15% | Population Mitotic Cells (%) [8]: 20% | Population Normal (%) [8]: 97% | Population Pyknosed Nuclei (%) [8]: 4% | Population Tubulin-Different-Phenotype (%) [8]: 14% | Total Cell Count [8]: 110 | Population Apoptotic (%) [9]: 87% | Population Fragmented Nuclei (%) [9]: 18% | Population Healthy Nuclei (%) [9]: 69% | Population Hoechst High Intensity Objects (%) [9]: 2% | Population Membrane Permeable-Phenotype (%) [9]: 6% | Population Mitochondria Different-Phenotype (%) [9]: 3% | Population Mitotic Cells (%) [9]: 12% | Population Normal (%) [9]: 97% | Population Pyknosed Nuclei (%) [9]: 12% | Population Tubulin-Different-Phenotype (%) [9]: 4% | Total Cell Count [9]: 333 | Population Apoptotic (%) [10]: 88% | Population Fragmented Nuclei (%) [10]: 20% | Population Healthy Nuclei (%) [10]: 67% | Population Hoechst High Intensity Objects (%) [10]: 3% | Population Membrane Permeable-Phenotype (%) [10]: 12% | Population Mitochondria Different-Phenotype (%) [10]: 9% | Population Mitotic Cells (%) [10]: 11% | Population Normal (%) [10]: 96% | Population Pyknosed Nuclei (%) [10]: 11% | Population Tubulin-Different-Phenotype (%) [10]: 9% | Total Cell Count [10]: 163 | Population Apoptotic (%) [11]: 74% | Population Fragmented Nuclei (%) [11]: 22% | Population Healthy Nuclei (%) [11]: 62% | Population Hoechst High Intensity Objects (%) [11]: 2% | Population Membrane Permeable-Phenotype (%) [11]: 15% | Population Mitochondria Different-Phenotype (%) [11]: 8% | Population Mitotic Cells (%) [11]: 25% | Population Normal (%) [11]: 97% | Population Pyknosed Nuclei (%) [11]: 14% | Population Tubulin-Different-Phenotype (%) [11]: 8% | Total Cell Count [11]: 302 | Population Apoptotic (%) [12]: 92% | Population Fragmented Nuclei (%) [12]: 21% | Population Healthy Nuclei (%) [12]: 68% | Population Membrane Permeable-Phenotype (%) [12]: 20% | Population Mitochondria Different-Phenotype (%) [12]: 14% | Population Mitotic Cells (%) [12]: 7% | Population Pyknosed Nuclei (%) [12]: 9% | Population Tubulin-Different-Phenotype (%) [12]: 16% | Total Cell Count [12]: 149

Reference: ChEMBL document CHEMBL5058577, “EUbOPEN Chemogenomics Library 2 (Multiplex)” (2022)
